Measured values: article PMC5189718 (Journal of the American Chemical Society, 2016)
“And” between values parts separate entries of the source, which are not always exact repeats. Equal values may be shown once.

What was measured:
hKOR [1] = target: T1, hKOR (Homo sapiens, UniProt P41145); assay: G protein BRET functional assay at hKOR; assay type: cell-based; settings: for agonist activity: concentrations up to 100 µM; for IC50: read-out: IC50 ± SEM (antagonist activity), inhibition of a reference agonist (U-50,488)
Method in brief: (§1)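 HEK cells expressing the human receptor, co-transfected with Gα fused to an RLuc8 donor and Gγ fused to an mVenus acceptor. Receptor activation separates the G protein subunits, so the BRET signal falls. Agonist mode gives EC50 and Emax. Antagonist mode gives IC50 for inhibition of a reference agonist, and pA2 from Schild analysis. Values are mean ± SEM, n ≥ 3.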

[2] = target: human mu-opioid receptor (hMOR) (Homo sapiens, UniProt P35372); assay: G protein BRET functional assay at hMOR; assay type: cell-based; settings: for maximal efficacy (Emax) relative to DAMGO: G protein BRET, agonist mode; for EC50: read-out: EC50 ± SEM (agonist activity), G protein BRET, HEK cells, mean ± SEM, n ≥ 3
hDOR [3] = target: T2, hDOR (Homo sapiens, UniProt P41143); assay: G protein BRET functional assay at hDOR; assay type: cell-based; settings: for agonist activity: concentrations up to 100 µM; for IC50: read-out: IC50 ± SEM (antagonist activity), inhibition of a reference agonist
Method in brief: as §1

hDOR [4] = target: T2, hDOR; assay: Radioligand binding at hDOR; settings: read-out: Ki ± SEM, n ≥ 3
rodent opioid receptors = assay: G protein BRET functional assays using rodent opioid receptors; assay type: cell-based; settings: rodent receptors (mouse or rat)
hMOR [5] = target: T3, hMOR (Homo sapiens, UniProt P35372); assay: Radioligand binding at hMOR; settings: read-out: Ki ± SEM, n ≥ 3
hKOR [6] = target: T1, hKOR; assay: Radioligand binding at hKOR; settings: read-out: Ki ± SEM, n ≥ 3
hMOR [7] = target: T3, hMOR; assay: β-arrestin recruitment BRET assay at hMOR; assay type: cell-based; settings: β-arrestin-2 BRET, in the presence of GRK2
mouse MOR (mMOR) = mouse MOR (mMOR) (Mus musculus, UniProt P42866); assay: G protein BRET functional assay at mouse MOR; assay type: cell-based
Chain of mouse MOR (mMOR) (P42866 whole entry): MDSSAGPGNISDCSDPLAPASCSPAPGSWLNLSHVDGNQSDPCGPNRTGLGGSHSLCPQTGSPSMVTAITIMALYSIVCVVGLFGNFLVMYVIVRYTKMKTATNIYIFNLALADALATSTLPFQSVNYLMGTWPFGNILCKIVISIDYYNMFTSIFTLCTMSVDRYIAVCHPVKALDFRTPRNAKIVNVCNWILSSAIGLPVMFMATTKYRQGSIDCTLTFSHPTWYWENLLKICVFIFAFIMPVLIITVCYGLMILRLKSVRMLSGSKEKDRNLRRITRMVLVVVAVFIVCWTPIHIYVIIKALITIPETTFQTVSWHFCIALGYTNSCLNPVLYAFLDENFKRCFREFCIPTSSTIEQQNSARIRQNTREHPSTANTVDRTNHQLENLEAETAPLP

Chain of human mu-opioid receptor (hMOR) (P35372 whole entry): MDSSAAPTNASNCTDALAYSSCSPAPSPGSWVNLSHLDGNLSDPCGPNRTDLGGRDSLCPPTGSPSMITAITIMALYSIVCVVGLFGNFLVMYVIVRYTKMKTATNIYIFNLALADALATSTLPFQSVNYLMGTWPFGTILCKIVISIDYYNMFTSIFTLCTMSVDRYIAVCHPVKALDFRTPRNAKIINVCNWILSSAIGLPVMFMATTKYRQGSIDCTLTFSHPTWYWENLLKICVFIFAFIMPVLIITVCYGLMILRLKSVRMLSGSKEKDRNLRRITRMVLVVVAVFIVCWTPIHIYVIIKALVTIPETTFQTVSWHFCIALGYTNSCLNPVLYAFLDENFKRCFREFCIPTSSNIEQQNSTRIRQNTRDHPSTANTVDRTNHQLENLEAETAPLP
T1 sequence (P41145 whole entry, the tested form may be a part): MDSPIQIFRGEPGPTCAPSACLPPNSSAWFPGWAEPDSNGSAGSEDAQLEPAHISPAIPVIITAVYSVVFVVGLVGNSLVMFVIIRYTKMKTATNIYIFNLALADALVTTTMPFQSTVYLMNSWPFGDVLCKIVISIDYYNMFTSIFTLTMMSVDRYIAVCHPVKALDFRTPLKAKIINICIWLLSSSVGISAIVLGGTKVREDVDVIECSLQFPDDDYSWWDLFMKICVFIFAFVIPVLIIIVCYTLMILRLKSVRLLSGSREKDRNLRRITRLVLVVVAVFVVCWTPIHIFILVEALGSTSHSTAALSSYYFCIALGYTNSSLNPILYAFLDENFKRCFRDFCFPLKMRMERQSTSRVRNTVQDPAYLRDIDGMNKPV
T2 sequence (P41143 whole entry): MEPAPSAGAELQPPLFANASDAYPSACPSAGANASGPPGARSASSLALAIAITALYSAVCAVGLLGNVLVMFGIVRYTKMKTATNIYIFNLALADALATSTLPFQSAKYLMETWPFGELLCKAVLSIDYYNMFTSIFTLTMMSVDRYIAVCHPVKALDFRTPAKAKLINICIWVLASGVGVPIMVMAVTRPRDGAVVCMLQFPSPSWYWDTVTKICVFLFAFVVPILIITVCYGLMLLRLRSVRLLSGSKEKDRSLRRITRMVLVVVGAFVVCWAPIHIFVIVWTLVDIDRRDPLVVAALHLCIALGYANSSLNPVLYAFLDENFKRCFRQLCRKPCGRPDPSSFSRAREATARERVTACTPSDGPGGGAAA
T3 sequence (P35372 whole entry): as the sequence (P35372 whole entry) above

For `CCC1CN2CCc3c([nH]c4cccc(OC)c34)C2CC1C(=COC)C(=O)OC` (single isomer, unassigned; (+)) [(+)-mitragynine], the Emax (hKOR [1]; G protein BRET, agonist mode) was 31%.

For `C=C[C@H]1CN2CCc3c([nH]c4cccc(OC)c34)[C@@H]2C[C@@H]1/C(=C\OC)C(=O)OC` [paynantheine], the agonist activity ([2]; concentrations up to 100 µM) was “no measurable agonist activity”, the IC50 ([2]; read-out: IC50 ± SEM (antagonist activity), inhibition of a reference agonist, n ≥ 3) was 2.2 µM and the agonist activity (hDOR [3]) was “no measurable agonist activity”. The Ki (hDOR [4]) was greater than 10 µM, the agonist activity (hKOR [1]) was “no measurable agonist activity” and the “agonist or antagonist activity at rodent opioid receptors” value (from here on “agonist or antagonist activity”) (rodent opioid receptors) was “no notable agonist or antagonist activity”. For the same compound, the Ki (hMOR [5]) was 0.41 ± 0.152 µM.

In the case of `CO/C=C(/C(=O)OC)[C@@H]1CCN2CCc3c([nH]c4cccc(OC)c34)[C@@H]2C1` [Compound 3, desethylmitragynine], the “maximal efficacy (Emax) relative to DAMGO” value [2] is reported as 59% and the EC50 [2] is reported as 12 ± 7.6 µM.

In the case of mitragynine, the “antagonist activity at hDOR” value (hDOR [3]) is reported as “very low potency”, the IC50 (hDOR [3]) is reported as greater than 10 µM and the Ki (hDOR [4]) is reported as greater than 10 µM. For the same compound, the “pA2 determined from Schild analysis” value (hKOR [1]; competitive antagonism) was 1.4 ± 0.40 µM and 1.4 µM, the IC50 (hKOR [1]) was 8.5 µM and the Ki (hKOR [6]) was 0.772 ± 0.207 µM. For the same compound, the “agonist or antagonist activity” value (rodent opioid receptors) was “no agonist activity”.

With `CC[C@@H]1CN2CCc3c([nH]c4cccc(O)c34)[C@@H]2C[C@@H]1/C(=C\OC)C(=O)OC` [Compound 1] the “maximal efficacy (Emax) relative to DAMGO” value [2] was 29% and the EC50 [2] was 0.681 ± 0.379 µM.

In the case of `CC[C@@H]1CN2CC[C@@]3(O)C(=Nc4cccc(OC)c43)[C@@H]2C[C@@H]1/C(=C\OC)C(=O)OC` [Compound 7-OH, 7-hydroxymitragynine], the β-arrestin recruitment (hMOR [7]) is reported as “no measurable β-arrestin binding”, the IC50 (hDOR [3]) is reported as greater than 10 µM and the “agonist activity at mMOR” value (mouse MOR (mMOR)) is reported as “retains its agonist activity”. The Ki (hDOR [4]) was 0.219 ± 0.041 µM, the “pA2 (Schild analysis)” value (hKOR [1]; competitive antagonism) was 490 ± 131 nM and the “pA2 determined from Schild analysis” value (hKOR [1]; competitive antagonism) was 0.49 µM. For the same compound, the IC50 (hKOR [1]) was 7.9 µM.

With `CC[C@H]1CN2CCc3c([nH]c4cccc(OC)c34)[C@@H]2C[C@@H]1/C(=C\OC)C(=O)OC` [speciogynine] the agonist activity (hDOR [3]) was “no measurable agonist activity”, the IC50 (hDOR [3]) was greater than 10 µM and the Ki (hDOR [4]) was greater than 10 µM. For the same compound, the agonist activity (hKOR [1]) was “no measurable agonist activity”, the IC50 (hKOR [1]) was greater than 10 µM and the “agonist or antagonist activity” value (rodent opioid receptors) was “no notable agonist or antagonist activity”.

For `CC[C@@H]1CN2CCc3c([nH]c4cccc(OC)c34)[C@H]2C[C@@H]1/C(=C\OC)C(=O)OC` [speciociliatine], the agonist activity (hDOR [3]) was “no measurable agonist activity”, the IC50 (hDOR [3]) was greater than 10 µM and the Ki (hDOR [4]) was greater than 10 µM. The agonist activity (hKOR [1]) was “no measurable agonist activity”, the IC50 (hKOR [1]) was greater than 10 µM and the “agonist or antagonist activity” value (rodent opioid receptors) was “no notable agonist or antagonist activity”.
